Active and inactive are the calls of the source. No cut-off for these calls is given here.
Experiments:
[1] = test system: Vesicular stomatitis virus; experiment: Evaluation for serum interferon response from a single 800 mg/kg intraperitoneal administration in vesicular stomatitis virus on […] cells.; format: functional
Summary of the method: (§1)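 Mice got a single ip 800 mg/kg dose. Blood was drawn 3, 6, 8 and 12 h later from five mice per group and pooled. Interferon titer was measured by plaque reduction with vesicular stomatitis virus on L929 cells. Titer is the reciprocal serum dilution cutting plaques by 50% versus untreated cultures. Peak response within 24 h was banded: ≥2000, ~500-1000, ~50-500, ~10-50 U/mL.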

Semliki Forest virus [2] = experiment: Antiviral activity against Forest virus (SFV); format: functional
Summary of the method: (§2)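 ICR or CD-1 mice of both sexes got one drug dose by the route in the line (ip, po or sc). The drug was a suspension in 0.9% NaCl or in a CMC/polysorbate 80/benzyl alcohol/NaCl vehicle. […] Deaths were recorded daily for 6 days, 24 mice/group. ED50 is the minimal dose protecting 50% of mice, by probit analysis.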

Semliki Forest virus [3] = experiment: Effective dose administered perorally againist Forest virus infected mice; format: functional; conditions: po; summary of the method: as §2
Semliki Forest virus [4] = experiment: Effective dose administered subcutaneously againist Forest virus infected mice; format: functional; conditions: sc; summary of the method: as §2
Mus musculus [5] = experiment: Protection index after intraperitoneal administration (50 mg/kg/day) against herpes simplex virus type-1 (HSV-1) infected mice [protection index=(control mortality-treated mortality)/control mortality]; format: functional
Summary of the method: (§3)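 ICR or CD-1 mice got drug ip in saline as the total daily dose (mg/kg/day). It was split into doses at -40, -28, -20, -3 and +3 h relative to ip inoculation with 5.6×10^4 pfu HSV-1. Mice were followed for 22 days, 15/group. Protection index = (control mortality − treated mortality)/control mortality; >0.25 counted active. Only the lowest protective dose is recorded.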

Mus musculus [6] = experiment: Protection index after intraperitoneal administration (25 mg/kg/day) against herpes simplex virus type-1 (HSV-1) infected mice [protection index=(control mortality-treated mortality)/control mortality]; format: functional; summary of the method: as §3
Semliki Forest virus [7] = experiment: Effective dose administered perorally against Forest virus infected mice; format: functional, organism-based
Summary of the method: (§4)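 Drug was suspended in 0.9% NaCl or in a carboxymethylcellulose/polysorbate 80/benzyl alcohol/NaCl vehicle. Deaths were recorded daily for 6 days, with 24 mice per group. The ED50 is the minimal dose protecting 50% of mice, calculated by probit analysis.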

Semliki Forest virus [8] = experiment: Effective dose administered subcutaneously against Forest virus infected mice; format: functional, organism-based; summary of the method: as §4
Mus musculus [9] = experiment: Evaluation for serum interferon response from a single 800 mg/kg intraperitoneal administration in vesicular stomatitis virus on […] cells; Range 10-50 units/mL; format: functional; summary of the method: as §1
Human alphaherpesvirus 1 = experiment: Intraperitoneal administration against herpes simplex virus type-1 (HSV-1) infected mice; format: functional; summary of the method: as §3
Semliki Forest virus [10] = experiment: Effective dose administered intraperitoneally againist Forest virus infected mice; format: functional, organism-based; summary of the method: as §4
Mus musculus [11] = experiment: The compound was evaluated for the serum interferon response from a single 800 mg/kg intraperitoneal administration in vesicular stomatitis virus on […] cells; Range 500-1000 units/mL; format: functional; summary of the method: as §1
Mus musculus [12] = experiment: The compound was evaluated for the serum interferon response from a single 800 mg/kg intraperitoneal administration in vesicular stomatitis virus on […] cells; range 500-1000 units/mL; format: functional; summary of the method: as §1
Mus musculus [13] = experiment: The compound was evaluated for the serum interferon response from a single 800 mg/kg intraperitoneal administration in vesicular stomatitis virus on […] cells; Range 50-500 units/mL; format: functional; summary of the method: as §1

SMILES | ED50 (Semliki Forest virus [2]) | ED50 (Semliki Forest virus [3]) | ED50 (Semliki Forest virus [4]) | ED50 (Semliki Forest virus [7]) | ED50 (Semliki Forest virus [8]) | Protection index (Human alphaherpesvirus 1) | further results
Nc1nc(O)c(Br)c(-c2ccccc2F)n1 | 25 mg/kg | > 400 mg/kg | 200 mg/kg | – | – | – | IFN [1]: 50 units/mL; Protection index (Mus musculus [5]): 0.69
Nc1nc(O)c(Cl)c(-c2cccc(F)c2)n1 | 30 mg/kg | > 400 mg/kg | 100 mg/kg | – | – | – | IFN [1]: >=2000 ml; Protection index (Mus musculus [6]): 0.61
Nc1nc(O)c(Br)c(-c2ccc(O)cc2)n1 | > 400 mg/kg | – | – | inactive | inactive | – | –
Nc1nc(O)c(I)c(-c2ccc(Cl)cc2)n1 | 110 mg/kg | > 400 mg/kg | > 400 mg/kg | – | – | 0.27 | IFN (Mus musculus [9]): 10 units/mL
Nc1nc(O)c(I)c(-c2ccc(-c3ccccc3)cc2)n1 | – | – | – | inactive | inactive | – | ED50 (Semliki Forest virus [10]): inactive
Nc1nc(O)c(I)c(-c2cccc(Cl)c2)n1 | 35 mg/kg | > 400 mg/kg | 250 mg/kg | – | – | 0.65 | IFN (Mus musculus [11]): 500 units/mL
Nc1nc(O)c(I)c(-c2ccco2)n1 | 135 mg/kg | > 400 mg/kg | > 400 mg/kg | – | – | 0.28 | IFN (Mus musculus [9]): 10 units/mL
Nc1nc(O)c(Cl)c(-c2ccc(O)cc2)n1 | > 400 mg/kg | – | – | inactive | inactive | – | –
Nc1nc(O)c(I)c(-c2cccc3ccccc23)n1 | 70 mg/kg | > 400 mg/kg | > 400 mg/kg | – | – | 0.18 | IFN (Mus musculus [9]): 10 units/mL
Nc1nc(O)c(I)c(-c2cnccn2)n1 | 275 mg/kg | > 400 mg/kg | > 400 mg/kg | – | – | – | IFN (Mus musculus [12]): 500 units/mL
Nc1nc(O)c(I)c(-c2ccccc2F)n1 | 105 mg/kg | > 400 mg/kg | > 400 mg/kg | – | – | – | IFN (Mus musculus [12]): 500 units/mL; Protection index (Mus musculus [5]): 0.67
CC(C)(C)c1ccc(-c2nc(N)nc(O)c2Br)cc1 | – | – | – | inactive | inactive | – | ED50 (Semliki Forest virus [10]): inactive
Nc1nc(O)c(Br)c(-c2ccc(Cl)cc2)n1 | 100 mg/kg | > 400 mg/kg | > 400 mg/kg | – | – | – | IFN (Mus musculus [9]): 10 units/mL
Cc1ccc(-c2nc(N)nc(O)c2Br)cc1 | 200 mg/kg | – | – | – | – | – | IFN (Mus musculus [9]): 10 units/mL
COc1ccc(-c2nc(N)nc(O)c2Br)cc1 | > 400 mg/kg | – | – | inactive | inactive | – | –
Cc1ccccc1-c1nc(N)nc(O)c1Cl | 130 mg/kg | > 400 mg/kg | 350 mg/kg | – | – | 0.13 | IFN (Mus musculus [12]): 500 units/mL
Nc1nc(O)c(Br)c(-c2cc(Cl)cc(Cl)c2)n1 | 245 mg/kg | > 400 mg/kg | > 400 mg/kg | – | – | – | IFN (Mus musculus [9]): 10 units/mL
COc1cccc(-c2nc(N)nc(O)c2Cl)c1 | 15 mg/kg | > 400 mg/kg | 205 mg/kg | – | – | – | IFN [1]: 50 units/mL; Protection index (Mus musculus [5]): 0.92
Nc1nc(O)c(Br)c(-c2ccc(F)cc2)n1 | 160 mg/kg | > 400 mg/kg | > 400 mg/kg | – | – | 0.46 | IFN (Mus musculus [11]): 500 units/mL
CC(C)(C)c1ccc(-c2nc(N)nc(O)c2I)cc1 | – | – | – | inactive | inactive | – | ED50 (Semliki Forest virus [10]): inactive
Nc1nc(O)c(Cl)c(-c2cnccn2)n1 | 110 mg/kg | 395 mg/kg | > 400 mg/kg | – | – | 0.07 | IFN (Mus musculus [12]): 500 units/mL
CN(C)c1ccc(-c2nc(N)nc(O)c2Br)cc1 | – | – | – | inactive | inactive | 0.13 | ED50 (Semliki Forest virus [10]): inactive
Nc1nc(O)c(Br)c(-c2cccc(C(F)(F)F)c2)n1 | 200 mg/kg | > 400 mg/kg | > 400 mg/kg | – | – | 0.53 | IFN (Mus musculus [13]): 50 mL

— ChEMBL document CHEMBL1123103, “Pyrimidinones. 1. 2-Amino-5-halo-6-aryl-4(3H)-pyrimidinones. Interferon-inducing antiviral agents” (1985)
